Test results published in ChEMBL document CHEMBL2321838, “Chemistry and pharmacological studies of 3-alkoxy-2,5-disubstituted-pyridinyl compounds as novel selective α4β2 nicotinic acetylcholine receptor ligands that reduce alcohol intake in rats” (J Med Chem, 2013).
Active and inactive are the calls of the source. No cut-off for these calls is given here.

What was measured:
[1] = biological target: T1, Neuronal acetylcholine receptor; alpha4/beta2 (Homo sapiens, UniProt P17787+P43681); experiment: Agonist activity at human alpha4beta2 nACHR expressed in HEK293 cells assessed as […] by liquid scintillation counting analysis; type: cell-based
[2] = biological target: T2, Neuronal acetylcholine receptor; alpha3/beta4 (Rattus norvegicus, UniProt P04757+P12392); experiment: Agonist activity at rat alpha3beta4 nACHR expressed in HEK293 cells assessed as […] by liquid scintillation counting analysis; type: cell-based
[3] = biological target: T1, Neuronal acetylcholine receptor; alpha4/beta2; experiment: Agonist activity at human alpha4beta2 nACHR expressed in HEK293 cells assessed as […] by liquid scintillation counting analysis relative to nicotine; type: cell-based
[4] = biological target: Neuronal acetylcholine receptor; alpha4/beta2 (Rattus norvegicus) (UniProt P09483+P12390); experiment: Ratio of (-)-nicotine Ki to compound Ki for rat alpha4beta2 nACHR; type: protein-complex assay
Rattus norvegicus [5] = species: Rattus norvegicus; experiment: Selectivity ratio of Ki for rat alpha7 nACHR to rat alpha4beta2 nACHR
Rattus norvegicus [6] = species: Rattus norvegicus; experiment: Selectivity ratio of Ki for rat alpha3beta4 nACHR to rat alpha4beta2 nACHR
[7] = biological target: T2, Neuronal acetylcholine receptor; alpha3/beta4; experiment: Desensitization of rat alpha3beta4 nACHR expressed in HEK293 cells assessed as inhibition of 86Rb+ efflux preincubated for 10 mins measured after 2 hrs by liquid scintillation counting analysis; type: cell-based
Rattus norvegicus [8] = experiment: Reduction of alcohol intake in sc dosed alcohol-preferring rat after 2 to 24 hrs relative to vehicle-treated control; type: functional, organism-based
Summary of the method: (§1)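 Adult male selectively bred alcohol-preferring (P) rats with two-bottle access (water, alcohol) in Richter tubes, 12:12 light–dark, 22 °C. After stable baseline, single s.c. injection of 0.33, 1 or 3 mg/kg or vehicle; alcohol and water intake (g/kg) read at 2, 4, 6 and 24 h. Crossover, random assignment, ≥3 days between injections, n = 18; mean ± SEM.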

Mustela putorius furo [9] = experiment: Toxicity in ferret assessed as induction of stereotypical behavior at 1 to 30 mg/kg, sc measured for 60 mins; type: organism-based; set-up: dose 1-30 mg/kg, route subcutaneous; conditions: in vivo, 1 h
Summary of the method: (§2)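 Male ferrets (0.9–1.5 kg), food withheld overnight, water ad libitum. After 30 min acclimation alone in an enclosure, single s.c. subscapular injection (1–30 mg/kg in 0.9% saline); emetic episodes and nausea-related stereotypical behaviours (gagging, licking, backward walking) scored by 60 min observation with video recording; n = 6.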

Rattus norvegicus [10] = experiment: Reduction of alcohol intake in alcohol-preferring rat at 3 mg/kg, sc after 6 to 24 hrs; type: functional, organism-based; set-up: dose 3 mg/kg; summary of the method: as §1
Mustela putorius furo [11] = experiment: Toxicity in ferret assessed as induction of emetic episodes at 1 to 30 mg/kg, sc measured for 60 mins; type: organism-based; set-up: dose 1-30 mg/kg, route subcutaneous; conditions: in vivo, 1 h; summary of the method: as §2
Rattus norvegicus [12] = experiment: Reduction of alcohol intake in alcohol-preferring rat at […], sc after 2 to 24 hrs; type: functional, organism-based; set-up: dose 0.33 mg/kg
Rattus norvegicus [13] = experiment: Reduction of alcohol intake in alcohol-preferring rat at 1 mg/kg, sc after 24 hrs; type: functional, organism-based; set-up: dose 1 mg/kg; summary of the method: as §1
[14] = biological target: Neuronal acetylcholine receptor; alpha3/beta4 (Rattus norvegicus) (UniProt P04757+P12392); experiment: Agonist activity at rat alpha3beta4 nACHR expressed in HEK293 cells assessed as stimulation of 86Rb+ efflux after 2 hrs by liquid scintillation counting analysis relative to nicotine; type: cell-based
[15] = biological target: T1, Neuronal acetylcholine receptor; alpha4/beta2; experiment: Desensitization of human alpha4beta2 nACHR expressed in HEK293 cells assessed as inhibition of 86Rb+ efflux preincubated for 10 mins measured after 2 hrs by liquid scintillation counting analysis; type: cell-based
Mustela putorius furo [16] = experiment: Toxicity in ferret assessed as induction of retching at 0.5 mg/kg, sc measured for 60 mins; type: organism-based; set-up: dose 0.5 mg/kg, route subcutaneous; conditions: in vivo, 1 h
Summary of the method: (§3)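 Male ferrets (0.9−1.5 kg), food withheld overnight, water ad libitum. Drug in 0.9% saline, given subcutaneously in the subscapular region after a 30 min acclimation in an individual polycarbonate enclosure. Emesis and nausea-linked behaviours (retching, oral stereotypy, backward walking, locomotion) were scored by 60 min observation with video recording. Affected animals were then given granisetron plus dexamethasone 1 mg/kg i.p.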

Mustela putorius furo [17] = experiment: Toxicity in ferret assessed as cessation of movement at 0.5 mg/kg, sc measured for 60 mins; type: organism-based; set-up: dose 0.5 mg/kg, route subcutaneous; conditions: in vivo, 1 h; summary of the method: as §3
Mustela putorius furo [18] = experiment: Toxicity in ferret assessed as reduction in locomotor behavior at 0.5 mg/kg, sc measured 1.05 mins to 1 hr post injection; type: organism-based; set-up: dose 0.5 mg/kg, route subcutaneous; conditions: in vivo; summary of the method: as §3
Mustela putorius furo [19] = experiment: Toxicity in ferret assessed as induction of licking behavior at 0.5 mg/kg, sc measured 2.20 mins post injection; type: organism-based; set-up: dose 0.5 mg/kg, route subcutaneous; conditions: in vivo, 132 s; summary of the method: as §3
Mustela putorius furo [20] = experiment: Toxicity in ferret assessed as induction of emetic episodes at 0.5 mg/kg, sc measured for 60 mins; type: organism-based; set-up: dose 0.5 mg/kg, route subcutaneous; conditions: in vivo, 1 h; summary of the method: as §3
Mustela putorius furo [21] = experiment: Toxicity in ferret assessed as increase in breathing at 0.5 mg/kg, sc measured for 60 mins; type: organism-based; set-up: dose 0.5 mg/kg, route subcutaneous; conditions: in vivo, 1 h; summary of the method: as §3
Mustela putorius furo [22] = experiment: Toxicity in ferret assessed as backward walking episodes at 0.5 mg/kg, sc measured 2.20 mins post injection; type: organism-based; set-up: dose 0.5 mg/kg, route subcutaneous; conditions: in vivo, 132 s; summary of the method: as §3
Rattus norvegicus [23] = species: Rattus norvegicus; experiment: Displacement of [3H]-Epibatidine from rat nACHR fore-brain by liquid scintillation counting analysis
[24] = biological target: T2, Neuronal acetylcholine receptor; alpha3/beta4; experiment: Displacement of [3H]-Epibatidine from rat alpha3beta4 nACHR expressed in HEK293 cell membranes by liquid scintillation counting analysis; set-up: species or system Membrane

T1 sequence (P17787 whole entry): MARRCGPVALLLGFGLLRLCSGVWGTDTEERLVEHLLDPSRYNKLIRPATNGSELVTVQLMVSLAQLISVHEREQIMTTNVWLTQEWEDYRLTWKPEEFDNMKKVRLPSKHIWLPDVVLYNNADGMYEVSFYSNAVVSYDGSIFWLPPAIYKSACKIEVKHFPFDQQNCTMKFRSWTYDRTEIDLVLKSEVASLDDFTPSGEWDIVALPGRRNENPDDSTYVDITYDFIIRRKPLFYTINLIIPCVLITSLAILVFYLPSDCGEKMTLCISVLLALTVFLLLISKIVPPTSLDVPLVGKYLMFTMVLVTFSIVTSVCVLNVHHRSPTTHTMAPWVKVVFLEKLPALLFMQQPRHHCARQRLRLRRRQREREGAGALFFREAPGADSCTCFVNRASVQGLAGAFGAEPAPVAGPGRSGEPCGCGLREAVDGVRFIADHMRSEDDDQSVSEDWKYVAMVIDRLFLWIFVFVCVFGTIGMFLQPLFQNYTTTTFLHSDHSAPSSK
T1 sequence (P43681 whole entry): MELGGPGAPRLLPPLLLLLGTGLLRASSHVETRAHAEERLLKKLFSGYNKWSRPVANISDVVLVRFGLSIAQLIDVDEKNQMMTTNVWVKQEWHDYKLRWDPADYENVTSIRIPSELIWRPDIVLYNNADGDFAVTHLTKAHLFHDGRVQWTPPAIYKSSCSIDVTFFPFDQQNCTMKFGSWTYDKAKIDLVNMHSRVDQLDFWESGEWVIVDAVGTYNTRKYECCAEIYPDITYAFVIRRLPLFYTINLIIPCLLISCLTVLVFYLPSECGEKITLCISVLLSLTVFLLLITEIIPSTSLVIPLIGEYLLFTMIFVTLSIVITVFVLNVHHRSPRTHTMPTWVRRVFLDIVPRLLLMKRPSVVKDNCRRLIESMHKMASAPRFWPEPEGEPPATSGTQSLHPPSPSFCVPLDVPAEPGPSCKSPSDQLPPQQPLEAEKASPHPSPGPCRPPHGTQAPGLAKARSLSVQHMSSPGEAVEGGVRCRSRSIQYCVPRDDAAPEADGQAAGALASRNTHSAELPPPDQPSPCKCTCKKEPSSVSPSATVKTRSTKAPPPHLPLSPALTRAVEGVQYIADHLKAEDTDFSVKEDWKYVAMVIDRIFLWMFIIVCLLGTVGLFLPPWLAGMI
T2 sequence (P04757 whole entry): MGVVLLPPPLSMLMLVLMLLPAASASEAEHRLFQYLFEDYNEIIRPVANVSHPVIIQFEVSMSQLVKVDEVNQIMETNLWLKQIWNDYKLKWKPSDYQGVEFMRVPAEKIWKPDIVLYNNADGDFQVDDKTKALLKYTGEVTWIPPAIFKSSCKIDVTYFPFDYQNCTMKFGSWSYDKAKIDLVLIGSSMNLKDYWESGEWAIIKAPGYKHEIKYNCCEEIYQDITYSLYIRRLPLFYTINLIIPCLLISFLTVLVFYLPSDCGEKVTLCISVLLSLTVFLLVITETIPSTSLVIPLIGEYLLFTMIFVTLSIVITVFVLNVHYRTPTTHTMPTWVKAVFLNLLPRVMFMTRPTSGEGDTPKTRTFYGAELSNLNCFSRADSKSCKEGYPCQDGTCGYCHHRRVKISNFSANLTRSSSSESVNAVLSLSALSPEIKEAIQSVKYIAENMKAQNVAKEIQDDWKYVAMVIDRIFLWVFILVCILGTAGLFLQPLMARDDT
T2 sequence (P12392 whole entry): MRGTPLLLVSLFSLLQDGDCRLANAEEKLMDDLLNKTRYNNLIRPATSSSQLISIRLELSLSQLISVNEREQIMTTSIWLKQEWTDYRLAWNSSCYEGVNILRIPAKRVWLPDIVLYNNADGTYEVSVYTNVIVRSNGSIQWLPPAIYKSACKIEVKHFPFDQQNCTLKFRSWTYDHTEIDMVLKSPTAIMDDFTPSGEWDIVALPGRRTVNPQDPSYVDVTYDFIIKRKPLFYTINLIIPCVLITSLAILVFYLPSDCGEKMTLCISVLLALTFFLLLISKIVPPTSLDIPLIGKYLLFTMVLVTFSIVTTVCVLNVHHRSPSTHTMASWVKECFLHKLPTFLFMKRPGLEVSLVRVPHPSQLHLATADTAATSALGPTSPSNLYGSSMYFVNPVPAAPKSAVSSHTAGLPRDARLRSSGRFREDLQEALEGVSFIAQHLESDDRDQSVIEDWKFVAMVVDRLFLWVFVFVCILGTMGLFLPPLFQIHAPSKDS

Structure (SMILES)	EC50 ([1]; hek293)	EC50 ([2]; hek293)	Emax [3] [%]	Ratio Ki (Rattus norvegicus [5])	Ratio Ki (Rattus norvegicus [6])	IC50 [7] [µM]	further results
CCCCC#Cc1cnc(C)c(OC[C@@H]2CCCN2)c1	Not Active	Not Active					
Cc1ncc(C#CCCCCO)cc1OC[C@@H]1CCN1		Not Active	20	40000	70000	> 10	Ratio Ki [4]: 2; EC50 ([1]; read-out: EC50): 0.45 µM
CCCCC#Cc1cnc(C)c(OC[C@@H]2CCN2)c1		Not Active	15	7800	19000	> 10	Activity (Rattus norvegicus [8]): Dose-dependent effect; Activity (Mustela putorius furo [9]): Non-toxic; Activity (Rattus norvegicus [10]): Active; Activity (Mustela putorius furo [11]): Non-toxic; Activity (Rattus norvegicus [12]): inactive; Activity (Rattus norvegicus [13]): Active
OCCCCC#Cc1cncc(OC[C@@H]2CCN2)c1				11000	31000		Emax [14]: 12%; EC50 ([2]; read-out: EC50): 30 µM; IC50 [15]: 0.011 µM
Cc1ncc(C#CCCCCF)cc1OC[C@@H]1CCN1	Not Active	Not Active				> 10	
c1cnc2cc3c(cc2n1)[C@@H]1CNC[C@H]3C1 [VARENICLINE]							Activity (Mustela putorius furo [16]): Toxic; Activity (Mustela putorius furo [17]): Toxic; Activity (Mustela putorius furo [18]): Toxic; Activity (Mustela putorius furo [19]): Toxic; Activity (Mustela putorius furo [20]): Non-toxic; Activity (Mustela putorius furo [21]): Toxic; Activity (Mustela putorius furo [22]): Toxic; EC50 ([2]; read-out: EC50): 21 µM
Cc1ncc(C#CC2CC2)cc1OC[C@@H]1CCN1		Not Active	17	16000	16000	> 10	
CCCCC#Cc1cnc(C(F)(F)F)c(OC[C@@H]2CCN2)c1							Ratio Ki (Rattus norvegicus [23]): > 100000; Ki [24]: > 100 µM
Cc1ncc(C#CCCCCCl)cc1OC[C@@H]1CCN1	Not Active	Not Active		13000	17000	> 10	Ratio Ki (Rattus norvegicus [23]): 32
